The list is not random: actives were taken first. Their share in the collection is about 2.8%.
CAL PDZ FP-1 = untagged CAL PDZ binding inhibitors, primary screen, biochemical, fluorescence polarization, HTS. purified CAL PDZ, TMR-peptide fluorescence polarization, 1 h. inhibition, % at 24.9 µM. 300,000 tested, 0.92% active. AID 602252, 2012;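 active = mean inhibition of at least 30% with at least half of replicates also reaching 30%; inconclusive = no clear call, values can overlap the other calls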
dFosB act = activators of delta FosB homodimer, primary screen, biochemical, fluorescence polarization, TAMRA-CDK5 oligo, single point | purified delta FosB; percent of positive-control signal above neutral wells | activation, % at 25 µM | Protein FosB (Mus musculus), P13346 | AID 493131, 2011 | 340,000 tested, 0.99% active;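 active = mean activation above about 17%, with every replicate also reaching it, limit read from the data, passing the limit was not always enough; inconclusive = only one of the two conditions met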
SR-BI uptake up = activators of SR-BI mediated DiI-HDL uptake, primary screen, ldlA[mSR-BI] CHO cells, DiI fluorescence; 3 h; 100 = double the neutral-control signal; activation, % at 12.5 µM; 320,000 tested, 0.096% active; AID 504775, 2011;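 active = mean replicate activation of at least 60% and every replicate at or above 60%; inconclusive = mean or all-replicate condition met, but not both; inactive = mean below 60% and not all replicates reaching 60%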
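Material – SR-BI-overexpressing, LDLR-lacking CHO cells · Medium – BSA-supplemented, HEPES-buffered Ham's F12, pH 7.4 · Doses – single concentration · Times – compound with DiI-HDL co-incubation, 3 h at 37 °C · Measured by – bottom-read fluorescence, 550/595 nm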
SR-BI DiI inh = inhibitors of SR-BI mediated HDL lipid uptake, primary screen, ldlA[mSR-BI] cells, fluorescence, single point | Scavenger receptor class B member 1 (Mus musculus), Q61009 | ldlA[mSR-BI] CHO cells, DiI-HDL uptake fluorescence, 3 h | inhibition, % at 12.5 µM | 320,000 tested, 0.96% active;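 active = mean replicate inhibition of at least 70% and a set share of replicates each scoring 70 or more; inconclusive = meets just one of the two criteria; inactive = fails both criteria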
Target sequence (Q61009 whole entry, looked up): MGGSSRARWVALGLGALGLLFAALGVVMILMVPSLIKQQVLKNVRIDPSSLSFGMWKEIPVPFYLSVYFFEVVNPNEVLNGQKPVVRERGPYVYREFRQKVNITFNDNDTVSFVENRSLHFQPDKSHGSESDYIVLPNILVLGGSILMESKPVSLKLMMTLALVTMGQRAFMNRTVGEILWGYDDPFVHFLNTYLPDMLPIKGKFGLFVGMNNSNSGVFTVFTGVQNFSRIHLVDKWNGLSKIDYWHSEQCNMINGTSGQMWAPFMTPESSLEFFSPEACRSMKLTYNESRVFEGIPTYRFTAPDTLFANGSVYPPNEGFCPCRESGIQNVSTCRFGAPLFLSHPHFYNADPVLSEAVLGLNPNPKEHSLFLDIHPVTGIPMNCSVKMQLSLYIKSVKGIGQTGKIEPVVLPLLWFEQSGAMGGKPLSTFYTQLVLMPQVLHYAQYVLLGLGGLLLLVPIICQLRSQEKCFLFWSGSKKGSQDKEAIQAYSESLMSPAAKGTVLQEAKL
CAL PDZ FP-2 = CAL PDZ peptide-binding inhibitors, primary screen, biochemical, fluorescence polarization, Cer-tagged CAL PDZ, HTS; inhibition, % at 20 µM; AID 504414, 2011; purified CAL PDZ, TMR-peptide fluorescence polarization, 1 h; 330,000 tested, 0.02% active; Golgi-associated PDZ and coiled-coil motif-containing protein (Homo sapiens), Q9HD26;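 active = highest replicate inhibition of at least 40%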
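material = purified tagged CAL PDZ domain construct (CerCALP) | compound dosing = 20 µM, one dose | times = 1 h at RT | measured by = fluorescence polarization from S- and P-plane intensities, G-factor corrected | read-out = inhibition from polarization loss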
DiI quencher = DiI fluorescence quenching in cell-free counter-screen | shares compounds with SR-BI DiI inh | cell-free DiI-HDL fluorescence quenching, 30 min | AC50, µM (series often up to 35 µM) | 470 tested, 20% active | AID 540326;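 active = quenching, a falling signal, with AC50 below a set limit tied to the top valid dose, actives reach about 32 µM in these data; inconclusive = no clear call, values can overlap the other calls; inactive = rising signal, and the rest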
Each line names hits and unclear results; the compound was inactive in the other large screens (follow-up assays come after a bar, where shown).

Cc1ccc(C)c(NC(=O)C(CC(=O)O)C2CCCO2)c1 (stereo not drawn)	SR-BI DiI inh 77 | DiI quencher inactive
CC1CN=C(c2ccccc2)O1 (stereo not drawn)	none
Cc1cccc(N2CCN(C(=O)COc3ccc4c(C)cc(=O)oc4c3C)CC2)c1C	SR-BI DiI inh inconclusive | DiI quencher inactive
COc1ccccc1NC(=O)CN1CCN(CC(=O)Nc2ccc(C)c(F)c2)CC1	SR-BI DiI inh 104 | DiI quencher inactive
CC(=O)Nc1cccc(NC(=O)c2ccc3c(c2)CCN3S(=O)(=O)c2ccccc2)c1	SR-BI DiI inh inconclusive | DiI quencher inactive
COc1cc2c(cc1OC)-c1cc(OCc3ccccc3Cl)nc(=O)n1CC2	SR-BI DiI inh 78 (no result: CAL PDZ FP-1) | DiI quencher inactive
COc1ccc(NC(=O)c2ccc3c(c2)CCN3S(=O)(=O)c2ccccc2)cc1	SR-BI DiI inh 81 | DiI quencher inactive
O=C(CSc1cn(CCNC(=O)c2cccs2)c2ccccc12)NCC1CCCO1 (stereo not drawn)	none | DiI quencher inactive
COc1cccc(N=Nc2c(N)[nH]n3c(=O)c4c(nc23)CCCC4)c1	none
CC(=O)c1cccc(NC(=O)c2ccc3c(c2)CCN3S(=O)(=O)c2ccccc2)c1	SR-BI DiI inh 91 | DiI quencher inactive
O=C1/C(=C/c2ccc([N+](=O)[O-])cc2)C=C(c2ccccc2)N1c1ccccc1	none
Cc1nnc(SC(C)C(=O)Nc2ncc(Cl)cc2Cl)n1Cc1ccccc1 (stereo not drawn)	none
Cc1cccc(-n2c(CNC(=O)c3ccc(S(=O)(=O)N4CCCCC4)cc3)n[nH]c2=S)c1	none
O=C(CSCc1ccco1)N1CCc2ccccc21	none
Cn1c2ccccc2c2cnn(CC(=O)N3CCCCC3)c(=O)c21	none (no result: SR-BI uptake up, SR-BI DiI inh)
C[C@H](NC(=O)c1nc[nH]c1C(=O)N1CCNCC1)C(=O)OC(C)(C)C	none
NC(=O)c1ccc(SCC(=O)OCC(=O)NCc2ccco2)c([N+](=O)[O-])c1	none
O=C(Cn1cnc2c(NC(=O)OCc3ccccc3)ncnc21)NCc1ccccn1	none
Cc1ccc(S(=O)(=O)Nc2ccc(NC(=O)c3cccs3)cc2)cc1	none (no result: CAL PDZ FP-1)
Cc1cc2oc(=O)cc(-c3ccccc3)c2c(C)c1-c1ccc(C(F)(F)F)cc1	SR-BI DiI inh inconclusive | DiI quencher inactive
Fc1ccc(-c2cc(-c3cccs3)cc(-c3ccccc3)n2)cc1	SR-BI DiI inh 83 | DiI quencher inactive
CN(C)S(=O)(=O)c1cccc(NC(=O)c2cccc(S(=O)(=O)N3CCc4ccccc43)c2)c1	none
Cc1ccc2nc3c(c(C(=O)OCC(=O)N(C)C4CCS(=O)(=O)C4)c2c1)CCCC3 (stereo not drawn)	SR-BI DiI inh 74 | DiI quencher inactive
Cc1ccc(-c2c(C(=O)N/N=C/c3ccoc3)nnn2-c2nonc2N)cc1	none (no result: SR-BI uptake up)
O=C(O)CCC(=O)OCCCc1cc2ccccc2c(=O)o1	none
CC(=O)Oc1ccc(C(=O)Cc2ccc3ccccc3n2)c(O)c1C	SR-BI DiI inh inconclusive | DiI quencher inactive
Cc1ccc(S(=O)(=O)NCCC(=O)NC(C)c2ccccc2)cc1 (stereo not drawn)	none
CCOc1ccc(CCNC(=O)Cn2ncn3nc(-c4ccc(OC)cc4)cc3c2=O)cc1	SR-BI DiI inh 72 (no result: CAL PDZ FP-1) | DiI quencher inactive
COc1cccc(-c2nnc(SC(C(=O)c3c[nH]c4ccccc34)c3ccccc3)n2C)c1 (stereo not drawn)	dFosB act inconclusive, SR-BI DiI inh 75 | DiI quencher inactive
Cc1csc2ncnc(N3CCN(C(=O)Nc4ccc(OC(F)(F)F)cc4)CC3)c12	none
